According to ChEMBL document CHEMBL1255454, “Systematic approach to optimizing specifically targeted antimicrobial peptides against Streptococcus mutans” (2010):
The source made the active and inactive calls. The calls are words filed in the database; no cut-off is given here.

Columns and labels:
Streptococcus mutans [1] = experiment: Antimicrobial activity against Streptococcus mutans UA159 after 16 to 20 hrs by broth microdilution assay; type: functional
Method in brief: (§1)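 Broth microdilution. Twofold peptide dilutions were made in 50% BHI–50% sterile water for oral streptococci and in 1× Mueller-Hinton broth for the other bacteria. First round 500 to 0.97 µg/ml; a second round of 64 to 0.5 µg/ml was run in some cases, reporting its mode. Inoculum ~1 × 10^5 CFU/ml, 37°C for 16–20 h. Read A600; MIC taken as complete inhibition or ≥90% turbidity reduction versus peptide-free control.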

Streptococcus mitis [2] = experiment: Antimicrobial activity against Streptococcus mitis ATCC 903 after 16 to 20 hrs by broth microdilution assay; type: functional; method in brief: as §1
[3] = Antimicrobial activity against Streptococcus gordonii Challis DL1 after 16 to 20 hrs by broth microdilution assay; type: functional, Streptococcus gordonii str. Challis; method in brief: as §1
Streptococcus oralis = experiment: Antimicrobial activity against Streptococcus oralis assessed as inhibition of bacterial biofilm formation at 50 uM after 10 mins; type: functional
Method in brief: (§2)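 Mixed-species biofilms were grown 24 h at 37°C anaerobically in TH with 50% filter-sterilized pooled human saliva and 1% sucrose. Inoculum: S. mutans JM11 at 1 × 10^6 CFU/well plus S. oralis, S. gordonii, S. sanguinis, S. mitis and S. salivarius at 2 × 10^5 CFU/well each. Survivors were plated on TH agar for total streptococci and on TH agar with 800 µg/ml spectinomycin for JM11. Detection limit 100 CFU/ml.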

Streptococcus sanguinis [4] = experiment: Antimicrobial activity against Streptococcus sanguinis assessed as inhibition of bacterial biofilm formation at 50 uM after 10 mins; type: functional; method in brief: as §2
Streptococcus sanguinis [5] = experiment: Antimicrobial activity against Streptococcus sanguinis NY101 after 16 to 20 hrs by broth microdilution assay; type: functional; method in brief: as §1
Streptococcus mutans [6] = experiment: Antimicrobial activity against Streptococcus mutans UA159 at 25 ug/ml after 30 mins by time-kill assay; type: functional
Method in brief: (§3)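 Time-kill. Overnight cultures were diluted in BHI to A600 0.08 and treated with peptide at 25 µg/ml for 30 s to 2 h. Aliquots were diluted 1:50 in BHI, held on ice, plated and counted after 24 h as surviving CFU/ml. Three independent experiments, mean with SD; unpaired Student t test.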

Streptococcus mutans [7] = experiment: Antimicrobial activity against Streptococcus mutans UA159 assessed as inhibition of viability of bacterial biofilm at 25 ug/ml treated for 1 min measured after 4 hrs; type: functional
Method in brief: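 S. mutans biofilms were seeded from overnight culture diluted 1:50 in TH broth with 0.5% sucrose, centrifuged, and grown 4 h anaerobically at 37°C. They were exposed to peptide in 1× PBS for about 1 min, washed, and given fresh TH broth without sucrose. Recovery was read as A600 after 4 h anaerobic incubation at 37°C. Three experiments; unpaired t test.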

Pseudomonas aeruginosa = experiment: Antimicrobial activity against Pseudomonas aeruginosa PAK after 16 to 20 hrs by broth microdilution assay; type: functional; method in brief: as §1
Streptococcus mutans [8] = experiment: Antimicrobial activity against Streptococcus mutans JM11 assessed as inhibition of bacterial biofilm formation at 50 uM after 10 mins; type: functional; method in brief: as §2
Streptococcus salivarius = experiment: Antimicrobial activity against Streptococcus salivarius assessed as inhibition of bacterial biofilm formation at 50 uM after 10 mins; type: functional; method in brief: as §2
Streptococcus gordonii = experiment: Antimicrobial activity against Streptococcus gordonii assessed as inhibition of bacterial biofilm formation at 50 uM after 10 mins; type: functional; method in brief: as §2
Staphylococcus aureus = experiment: Antimicrobial activity against methicillin-resistant Staphylococcus aureus after 16 to 20 hrs by broth microdilution assay; type: functional
Method in brief: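 MRSA grown aerobically in BHI at 37°C. Broth microdilution: 2-fold peptide dilutions in 1× Mueller-Hinton broth, first round 500 to 0.97 µg/ml; if activity below 62.5 µg/ml, sometimes a second round at 64 to 0.5 µg/ml, reporting the mode. Inoculum ~1 × 10^5 CFU/ml, 37°C for 16-20 h. A600 read. MIC = lowest concentration giving complete inhibition or ≥90% turbidity reduction versus peptide-free control.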

Streptococcus mutans [9] = experiment: Antimicrobial activity against Streptococcus mutans UA159 assessed as inhibition of bacterial biofilm formation at 25 uM after 3 mins by fluorescence assay; type: functional
Method in brief: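 S. mutans UA159 overnight culture was diluted 1:5,000 in TH with 1% sucrose and grown as biofilm for 24 h. Biofilms were exposed 3 min at room temperature to 25 µM fluorescein-labelled peptide in HEPES/NaHCO3/NaCl/MgCl2 buffer with 0.1% CTAB, pH 7.4, then washed twice. Green fluorescence images were taken and biofilm-associated green pixels quantified as binding intensity units.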

[10] = tested on: Streptococcus gordonii str. Challis; experiment: Antimicrobial activity against Streptococcus gordonii Challis DL1 at 25 ug/ml after 30 mins by time-kill assay; type: functional; method in brief: as §3
Streptococcus sanguinis [11] = experiment: Antimicrobial activity against Streptococcus sanguinis NY101 at 25 ug/ml after 30 mins by time-kill assay; type: functional, organism-based; method in brief: as §3
Streptococcus mitis [12] = experiment: Antimicrobial activity against Streptococcus mitis ATCC 903 at 25 ug/ml after 30 mins by time-kill assay; type: functional, organism-based; method in brief: as §3
Streptococcus mitis [13] = experiment: Antimicrobial activity against Streptococcus mitis assessed as inhibition of bacterial biofilm formation at 50 uM after 10 mins; type: functional; method in brief: as §2

H-FIKHFIHRFGGGFKKFWKWFRRF-NH2
MIC (Streptococcus mutans [1]): 4 µg/mL | MIC (Streptococcus mitis [2]): 32 µg/mL | MIC [3]: 62.5 µg/mL | inhibition (Streptococcus oralis): inactive | inhibition (Streptococcus sanguinis [4]): inactive | MIC (Streptococcus sanguinis [5]): 16 µg/mL | Activity (Streptococcus mutans [6]): Active | inhibition (Streptococcus mutans [7]): Active | MIC (Pseudomonas aeruginosa): 62.5 µg/mL | inhibition (Streptococcus mutans [8]): Active | inhibition (Streptococcus salivarius): inactive | inhibition (Streptococcus gordonii): inactive | MIC (Staphylococcus aureus): 16 µg/mL | inhibition (Streptococcus mutans [9]): Active | Activity [10]: Active | Activity (Streptococcus sanguinis [11]): Active | Activity (Streptococcus mitis [12]): Active | inhibition (Streptococcus mitis [13]): inactive
